Assay results taken from article PMC5023007 (Bioorganic & medicinal chemistry, 2016).

biological target: T1, ATX (Homo sapiens, UniProt Q13822); experiment: ATX activity assay with FS-3 substrate; assay type: biochemical; conditions: 10 μM compound, 10 nM ATX, 1 μM FS-3
Summary of the method: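 Purified human FLAG-tagged ATX at 10 nM with 10 µM test compound and 1 µM FS-3 in 50 mM Tris pH 8.0, 30 µM BSA, 1 mM CaCl2, 1 mM MgCl2, 5 mM KCl, 140 mM NaCl. Fluorescence (ex 485/em 520 nm) was read every 2 min for 60 min at 37°C, in triplicate. Signal was normalized to no-ATX (0%) and ATX-without-compound (100%). Interference was checked with 100 nM carboxyfluorescein ± compound.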

FS-3 Inhibition (%) | SMILES
false positive | CC(C)(C)CN(Cc1cccc(CN)c1)C(=O)c1ccc(-c2ccc(F)cc2)nc1 [GRI 792685]

same assay, conditions: read-out: FS-3 Inhibition (%), 10 μM compound, 10 nM ATX, 1 μM FS-3

inhibition at 10 µM [%] | SMILES
48 ± 4.4 | COc1ccc2c(c1)C(NCc1cc(OC)c(OC)cc1N)CCO2 (stereo not shown) [GRI 93694]
54.1 ± 0.2 | CCCCCCCCCCCCCC(=O)NC(CCC(=O)O)C(=O)O (stereo not shown) [GRI 96880]
65.5 ± 3.2 | O=C(CCCOc1ccc(Cl)cc1Cl)N1CCN(c2ccc([N+](=O)[O-])cc2)CC1 [GRI 392104]

SMILES | inhibition at 10 µM [%]
CC(=O)OC1(C(=O)COC(=O)c2ccco2)CC2CCC3C4C=CC(=O)CC4(C)CCC3C2(C)C1 (stereo not shown) [GRI 519441] | 59.7 ± 1.7

biological target: T1, ATX; experiment: ATX activity assay with pNP-TMP substrate; assay type: biochemical; conditions: read-out: pNP-TMP Inhibition (%)
Summary of the method: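 Runs were in triplicate with human FLAG-fusion ATX, purified, at 10 nM, 10 µM test compound and 1 mM pNP-TMP. Buffer was 50 mM Tris pH 8.0 containing 30 µM BSA, 1 mM CaCl2, 1 mM MgCl2, 5 mM KCl and 140 mM NaCl. Absorbance at 405 nm was read every 2 min over 60 min at 37°C. Values were scaled between no-enzyme (0%) and uninhibited enzyme (100%). Interference control used 100 µM para-nitrophenol ± compound.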

SMILES | inhibition at 10 µM [%]
O=C(O)c1ccc(N2CCN(C(=O)COc3cccc(C(F)(F)F)c3)CC2)cc1 [Analog 61, 4-(4-(2-(3-(trifluoromethyl)phenoxy)acetyl)piperazin-1-yl)benzoic acid] | -11.4 ± 2.6
CC(=O)OC1(C(=O)COC(=O)c2ccco2)CC2CCC3C4C=CC(=O)CC4(C)CCC3C2(C)C1 (stereo not shown) [GRI 519441] | -45.4 ± 2.5

Now from value to molecule:

inhibition at 10 µM [%] | SMILES
-14.7 ± 2.9 | O=C(COc1ccccc1F)N1CCN(c2cccc([N+](=O)[O-])c2)CC1 [Analog 13, 2-(2-fluorophenoxy)-1-(4-(3-nitrophenyl)piperazin-1-yl)ethanone]
-11.9 ± 1.3 | O=C(COc1ccccc1Cl)N1CCN(c2ccc([N+](=O)[O-])cc2)CC1 [Analog 23, 2-(2-chlorophenoxy)-1-(4-(4-nitrophenyl)piperazin-1-yl)ethanone]
-22.7 ± 4.2 | O=C(COc1ccccc1F)N1CCN(c2ccc([N+](=O)[O-])cc2)CC1 [Analog 24, 2-(2-fluorophenoxy)-1-(4-(4-nitrophenyl)piperazin-1-yl)ethanone]
-14.1 ± 2.3 | O=C(COc1cccc(F)c1)N1CCN(c2ccc([N+](=O)[O-])cc2)CC1 [Analog 27, 2-(3-fluorophenoxy)-1-(4-(4-nitrophenyl)piperazin-1-yl)ethanone]
-12.1 ± 1.2 | O=C(COc1ccc(F)cc1)N1CCN(c2ccc([N+](=O)[O-])cc2)CC1 [Analog 30, 2-(4-fluorophenoxy)-1-(4-(4-nitrophenyl)piperazin-1-yl)ethanone]
-14.9 ± 4.7 | O=C(COc1ccc(Cl)cc1Cl)N1CCN(c2ccc([N+](=O)[O-])cc2)CC1 [Analog 32, 2-(2,4-dichlorophenoxy)-1-(4-(4-nitrophenyl)piperazin-1-yl)ethanone]
-12 ± 6 | O=C(O)c1ccc(N2CCN(C(=O)COc3ccccc3F)CC2)cc1 [Analog 57, 4-(4-(2-(2-fluorophenoxy)acetyl)piperazin-1-yl)benzoic acid]
-36.5 ± 6.3 | O=C(O)c1ccc(N2CCN(C(=O)COc3cccc(F)c3)CC2)cc1 [Analog 60, 4-(4-(2-(3-fluorophenoxy)acetyl)piperazin-1-yl)benzoic acid]

biological target: LPA2 (Homo sapiens, UniProt Q9HBW0); experiment: Calcium mobilization assay, potentiation of LPA effect at LPA2; assay type: cell-based; conditions: supplemental figure
Sequence (Q9HBW0 whole entry, species assumed): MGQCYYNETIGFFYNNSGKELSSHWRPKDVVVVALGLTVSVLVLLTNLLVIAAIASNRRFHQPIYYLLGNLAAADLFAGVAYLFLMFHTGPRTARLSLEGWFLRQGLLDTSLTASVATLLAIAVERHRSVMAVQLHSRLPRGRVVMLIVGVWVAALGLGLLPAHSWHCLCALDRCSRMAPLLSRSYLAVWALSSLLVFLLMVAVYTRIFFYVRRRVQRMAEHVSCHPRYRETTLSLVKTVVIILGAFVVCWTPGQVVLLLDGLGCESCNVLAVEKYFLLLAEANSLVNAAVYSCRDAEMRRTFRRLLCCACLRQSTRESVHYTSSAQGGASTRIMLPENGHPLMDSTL

SMILES | potentiation of LPA effects at LPA2
O=C(COc1cc(Cl)cc(Cl)c1)N1CCN(c2cccc([N+](=O)[O-])c2)CC1 [Analog 22, 2-(3,5-dichlorophenoxy)-1-(4-(3-nitrophenyl)piperazin-1-yl)ethanone] | modest potentiation of LPA effects at LPA2
